TRPC6 activator – mouse TRPC6 channel activation. HEK293-TRPC6 membrane potential dye fluorescence; active compounds read high. B-score at 10 µM. actives 0.13% (n = 310,000);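 active = B-score of the integrated fluorescence ratio above library mean plus 3 SD, and starting fluorescence ratio within library mean plus 5 SD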;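 note: higher score means more depolarization so channel activation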
TRPC4 inh – inhibitors of mouse TRPC4 channel; B-score at 10 µM; Q9QUQ5; actives 0.39% (n = 300,000); AID 2247; HEK293 TRPC4beta/mu-opioid, DAMGO-evoked Fluo4 calcium flux; active compounds read low;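 active = B-score over 3 SD under the library average, no early fluorescence shift, positive overall ratio signal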
Target sequence (Q9QUQ5 whole entry, looked up): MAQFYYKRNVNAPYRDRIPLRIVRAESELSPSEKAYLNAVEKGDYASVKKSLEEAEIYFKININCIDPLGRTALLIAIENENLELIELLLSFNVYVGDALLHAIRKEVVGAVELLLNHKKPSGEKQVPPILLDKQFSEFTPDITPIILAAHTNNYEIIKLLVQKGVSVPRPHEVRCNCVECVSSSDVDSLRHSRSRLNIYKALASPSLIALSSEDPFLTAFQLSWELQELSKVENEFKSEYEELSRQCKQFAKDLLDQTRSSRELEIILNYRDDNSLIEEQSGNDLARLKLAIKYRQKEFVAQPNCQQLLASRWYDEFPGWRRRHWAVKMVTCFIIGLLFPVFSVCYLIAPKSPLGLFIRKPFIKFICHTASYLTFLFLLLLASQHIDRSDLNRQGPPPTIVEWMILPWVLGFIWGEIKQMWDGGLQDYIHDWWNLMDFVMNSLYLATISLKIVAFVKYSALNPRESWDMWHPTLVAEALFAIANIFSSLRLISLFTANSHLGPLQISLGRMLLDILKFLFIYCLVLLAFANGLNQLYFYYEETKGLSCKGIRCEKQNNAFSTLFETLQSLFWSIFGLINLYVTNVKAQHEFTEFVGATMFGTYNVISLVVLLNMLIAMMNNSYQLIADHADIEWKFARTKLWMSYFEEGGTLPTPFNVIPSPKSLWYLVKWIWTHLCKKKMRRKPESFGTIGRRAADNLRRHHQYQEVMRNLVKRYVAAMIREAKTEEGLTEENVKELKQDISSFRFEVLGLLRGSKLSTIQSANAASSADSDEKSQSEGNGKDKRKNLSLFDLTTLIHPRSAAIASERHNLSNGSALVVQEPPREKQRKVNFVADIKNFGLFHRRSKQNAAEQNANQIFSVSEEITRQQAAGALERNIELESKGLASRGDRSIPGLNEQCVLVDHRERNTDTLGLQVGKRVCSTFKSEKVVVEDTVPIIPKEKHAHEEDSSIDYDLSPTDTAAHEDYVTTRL
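Assay system – HEK293 line stably carrying TRPC4beta and mu-opioid receptor · Doses – single dose · Detection – Fluo4 calcium-dye fluorescence, kinetic read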
TRPC4 potent – allosterically enhances the mouse TRPC4 cation channel | HEK293 TRPC4beta/mu-opioid, DAMGO EC20, Fluo-4 Ca2+ flux; active compounds read high | B-score at 10 µM | actives 0.42% (n = 310,000);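 active = B-score of calcium response area above 5 SD of library B-scores, with initial fluorescence ratio within 5 SD of library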
TRPC6 inhibitor – blocks the mouse TRPC6 cation channel; HEK293-TRPC6, membrane potential dye, ACh-evoked depolarization; active compounds read low; B-score at 10 µM; actives 1.1% (n = 310,000); AID 2553;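 active = B-score under library mean minus 3 SD, initial fluorescence not abnormally high, positive integrated signal ratio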;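 note: B-score derived from integrated fluorescence ratio over the kinetic read; more negative B-score means stronger inhibition of depolarization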
TRPC4 act – TRPC4 (mouse) channel activation. Q9QUQ5. HEK293 TRPC4beta/mu-opioid, Fluo4 calcium fluorescence; active compounds read high. B-score at 10 µM. actives 0.49% (n = 310,000);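 active = B-score above 5 SD of library B-scores, and initial fluorescence ratio not above library mean plus 5 SD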;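 note: positive B-score marks a calcium rise read as TRPC4 activation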
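Material: HEK293 stable line with TRPC4beta plus mu-opioid receptor; technique: Fluo4 calcium-sensitive dye fluorescence, kinetic, 1 Hz baseline; timing: Fluo4 dye loading 45 min at room temperature, 110 s recording; controls: assay buffer as low control, maximal DAMGO as high control; read-out: integrated baseline-normalised fluorescence ratio, converted to per-well B score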
Each line names hits and unclear results; the compound was inactive in the other large screens. Rows were chosen to be rich in hits. Some 2.3% of all compounds tested hit in one or more screens of this group.

CN1CCN(Cc2nc3c(c(=O)[nH]c(=O)n3C)n2CCc2ccccc2)CC1	none
COc1cc(-c2nc3ccc4ccccc4c3c3c2CCC3)cc(OC)c1OC	none
NNc1ccc(Cc2ccc(Cl)cc2Cl)nn1	TRPC4 potent 15
COc1cc(C2N(c3ccc(Cl)c(Cl)c3)C(=O)C3CCCN32)cc(OC)c1OC (configuration not stated)	TRPC4 act 81
Cc1cc(NC(=O)C(C)SCC(=O)N(Cc2ccccc2)c2ccccc2)no1 (configuration not stated)	TRPC4 inh -7
CCCCCCCOC(=O)C[N+](C)(C)CCOC1CC2CCC1(C)C2(C)C (configuration not stated)	none
COc1ccccc1NS(=O)(=O)c1cccc(C(=O)NC2CCN(Cc3ccccc3)CC2)c1	TRPC4 inh -8, TRPC4 act 52
O=C(Nc1ccc([N+](=O)[O-])cn1)C1CC1	none
Clc1cccc(OCCN2CCCC2)c1	none
CCCCN(C)CCNC(=O)c1ccc(Cn2c(=S)[nH]c3ccc(Br)cc3c2=O)cc1	TRPC4 potent 25
CCCCc1ccc(NC(=O)CSc2nnc(CNC(=O)c3ccco3)o2)cc1	none
Cc1oc2c(c1C(=O)c1ccccc1)C(=O)C(=O)c1ccccc1-2	TRPC4 inh -6
O=c1cnnc(SCc2ccc([N+](=O)[O-])cc2)[nH]1	none
Cc1ccc(OCCC(=O)OCC(=O)Nc2ccc(C)cc2Cl)cc1	none
COC(=O)C(N)CCCCN (configuration not stated)	none
O=C(NCC(NS(=O)(=O)OCC(Cl)(Cl)Cl)c1ccccc1)C(F)(F)F (configuration not stated)	none
CC(OC(=O)Cn1cnc2c1c(=O)n(C)c(=O)n2C)C(=O)Nc1ccc(Cl)cc1 (configuration not stated)	TRPC4 inh -8
CCOc1cc(CNCCCN2CCOCC2)cc(Br)c1OCc1ccccc1Cl	TRPC4 inh -7
CC(=O)N1CCN(c2ccc(NCc3ccccc3)cc2)CC1	none
Cc1ccc(NS(=O)(=O)c2cc(C(=O)N3CCc4ccccc4C3)ccc2Cl)cc1	TRPC4 potent 28
Cc1cc(SCC(=O)N(C)CC(=O)Nc2ccc(F)cc2)nc2ccccc12	none
COc1cc(/C=C2\C(C)=C(C#N)c3nc(N)c(C#N)c(C)c32)ccc1OCC(=O)O	none
COC(=O)C1=C(C)N(Cc2ccccc2)C(=O)N[C@H]1c1cccc(C(F)(F)F)c1	TRPC4 potent 10
CC1CN(C(C)C)C(C)CC1OC(=O)c1ccccc1 (configuration not stated)	none
O=C1CC2(CCN(S(=O)(=O)c3ccccc3)CC2)Oc2ccccc21	TRPC4 potent 50
C=CCN(CC=C)CCOc1ccccc1	TRPC4 potent 12
O=C(COc1ccc(Cl)cc1)Nc1ccc(C(=O)O)cc1NC(=O)COc1ccc(Cl)cc1	TRPC4 inh -6
O=C(Cc1cccc2ccccc12)Nc1ccc(Br)cc1C(=O)O	TRPC4 inh -7
C=C(C)Cn1c(SCC)nc2ccccc2c1=O	TRPC4 inh -5
O=C(Nc1cc(Cl)ccc1-n1cncn1)c1ccc(Br)o1	none
Cc1ccc(OCC(=O)NNC(=S)NC(=O)c2ccc(Br)o2)c(C)c1	TRPC4 inh -6, TRPC4 potent 20, TRPC4 act 69
COCC1CCN(C(=O)C2CCC(=O)N(C3CCCCCC3)C2)CC1 (configuration not stated)	none
COc1cc2c(cc1OC)C(C)N(CCN1C(=O)c3ccccc3C1=O)CC2 (configuration not stated)	none
CC(C)c1c(O)nc(SCC(=O)N2CCCCC2)[nH]c1=O	TRPC4 potent 10
Nc1nc(-c2ccc(-n3nncc3-c3ccco3)cc2)cs1	TRPC4 inh -5
Cc1ccc2c(c1)N(CC(=O)NC1CCC(C)CC1)C(=O)c1cccnc1O2 (configuration not stated)	none
O=C(NCc1ccccc1)C1=C[C@H](c2ccc(C(F)(F)F)cc2)C[C@H](OCc2ccc(CO)cc2)O1	TRPC4 potent 19
Cc1ccc2nc(C)c(Cl)c(=O)n2c1	none
COc1ccc(-c2cc(C)no2)cc1S(=O)(=O)NCCc1ccco1	none
CN(C)CCCN(C(=O)c1ccc(C(=O)c2ccccc2)cc1)c1nc2ccc(F)cc2s1	TRPC4 act 121
Cc1c(Cl)cccc1NC(=S)NCCc1ccccn1	TRPC4 act 60
O=C(Nc1ccc(F)cc1)N1CCN(c2nc3ccccc3s2)CC1	none
O=C(CC1C(=O)NCCN1C(=O)Nc1ccccc1)Nc1cc(Cl)cc(Cl)c1 (configuration not stated)	TRPC4 potent 16
C/C(CCc1oc2ccc(Cl)cc2c1-c1ccc(C)o1)=N\O	none
NNc1nc(-c2ccccc2Cl)nc2sc3c(c12)CCCC3	TRPC4 potent 12
COc1ccc([C@@H]2[C@@H]3C(=O)N(C(C)(C)C)C(=O)[C@@H]3[C@]3(CC(C)C)C(=O)N(c4cccc(Br)c4)C(=O)N23)cc1	none
COc1ccc(CCN(C(=O)c2snc(C(N)=O)c2N)C(C(=O)NCC2CCCO2)c2ccc(F)cc2)cc1OC (configuration not stated)	none
COCC(=O)N(C)c1nnc(-c2cnccn2)s1	none
CN(C)C(CNC(C(=O)Nc1ccc([N+](=O)[O-])cc1Br)c1ccccc1)c1ccccc1 (configuration not stated)	TRPC4 act 74
CCSc1nc2ccc(N3C(=O)C4C5C=CC(C5)C4C3=O)cc2s1 (configuration not stated)	none
CC(CC(=O)NCc1ccc(Cl)cc1)S(=O)(=O)c1ccc2c(c1)NC(=O)CO2 (configuration not stated)	none
CCn1cc(CNCc2cn(-c3ccccc3C)nc2-c2ccc(OC)c(F)c2)cn1	TRPC4 act 129
N=c1c(C(=O)NC2CCCC2)cc2c(=O)n3ccccc3nc2n1CCCN1CCOCC1	none
Cc1ccc(CN(C(=O)c2cc(=O)c3cc(Cl)c(C)cc3o2)C2CCS(=O)(=O)C2)cc1 (configuration not stated)	TRPC4 potent 19
CN1CCN(c2cc3c(c4c2[nH]c2ccccc24)C(=O)CC(C)(C)C3)CC1	TRPC4 act 79
NC1=NC2=C(CCCC2)C2(CCCCC2)S1	TRPC4 inh -6
Cc1nonc1OCCN1CCN(c2ccccc2[N+](=O)[O-])CC1	none
